From ChEMBL document CHEMBL1128727, “Characterization of a class of peptide boronates with neutral P1 side chains as highly selective inhibitors of thrombin” (J Med Chem, 1995)

Experiments:
Prothrombin [1] = biological target: T1, Prothrombin (Homo sapiens, UniProt P00734); assay: Binding affinity against thrombin
Method in brief: (§1)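 Human α-thrombin or human γ-thrombin was assayed with S-2238 (H-D-Phe-Pip-Arg-pNA), with velocity measured over 2 min at 25 °C. A 2 h preincubation screened for slow binding. For competitive inhibitors, Ki came from Lineweaver–Burk plots at five substrate concentrations over 10-fold around Km; slow binders were fitted to the slow-binding rate equations. At least five points were run in duplicate.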

Coagulation factor X = Coagulation factor X (Homo sapiens, UniProt P00742); assay: Binding affinity against Coagulation factor X
Sequence of Coagulation factor X (P00742 41-179 limits assumed): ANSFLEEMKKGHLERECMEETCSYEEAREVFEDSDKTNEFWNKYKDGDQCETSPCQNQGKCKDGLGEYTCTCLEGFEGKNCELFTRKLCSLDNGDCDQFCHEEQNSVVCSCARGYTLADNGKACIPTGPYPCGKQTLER
Sequence of Coagulation factor X (P00742 235-488 limits assumed): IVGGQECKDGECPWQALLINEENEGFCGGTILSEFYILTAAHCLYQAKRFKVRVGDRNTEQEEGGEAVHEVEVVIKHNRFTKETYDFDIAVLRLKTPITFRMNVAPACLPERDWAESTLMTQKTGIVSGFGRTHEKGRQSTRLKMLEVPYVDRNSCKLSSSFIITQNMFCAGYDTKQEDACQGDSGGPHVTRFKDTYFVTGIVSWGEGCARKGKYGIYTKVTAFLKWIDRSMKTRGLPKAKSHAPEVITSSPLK
Method in brief: (§2)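 Chromogenic pNA assays used human plasma factor Xa with S-2222, human plasmin with S-2251, human kidney urokinase with S-2444, and human plasma activated protein C with S-2366. Rates were read over 2 min at 25 °C. A 2 h enzyme–inhibitor preincubation tested for slow binding. For non-slow binders, Ki came from Lineweaver–Burk plots at five substrate levels over a 10-fold range around Km, using at least five points in duplicate.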

Serine protease 1 = biological target: T2, Serine protease 1 (Bos taurus, UniProt P00760); assay: Binding affinity against Trypsin
T2 sequence (P00760 whole entry): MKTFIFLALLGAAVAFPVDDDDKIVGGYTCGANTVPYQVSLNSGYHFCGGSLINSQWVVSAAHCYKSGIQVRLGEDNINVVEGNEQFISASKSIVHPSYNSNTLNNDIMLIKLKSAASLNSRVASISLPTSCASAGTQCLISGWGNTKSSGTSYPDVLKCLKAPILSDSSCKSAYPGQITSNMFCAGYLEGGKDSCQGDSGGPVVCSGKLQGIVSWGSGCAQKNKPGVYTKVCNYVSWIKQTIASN
Method in brief: (§3)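 Enzymes: bovine pancreatic α-chymotrypsin with S-2586 (MeO-Suc-Arg-Pro-Tyr-pNA), human plasma kallikrein with S-2288, porcine pancreatic elastase with Suc-Ala-Ala-Ala-pNA, and bovine pancreatic trypsin. Initial velocity was read at 25 °C over 2 min. A 2 h preincubation was used to screen for slow binding. For competitive inhibitors, Ki came from Lineweaver–Burk plots at five substrate concentrations spanning 10-fold around Km, using at least five points in duplicate.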

Prothrombin [2] = biological target: T1, Prothrombin; assay: Binding affinity against alpha thrombin; method in brief: as §1
Plasminogen [3] = biological target: T3, Plasminogen (Homo sapiens, UniProt P00747); assay: Binding affinity against plasmin; method in brief: as §2
T3 sequence (P00747 97-580 limits assumed): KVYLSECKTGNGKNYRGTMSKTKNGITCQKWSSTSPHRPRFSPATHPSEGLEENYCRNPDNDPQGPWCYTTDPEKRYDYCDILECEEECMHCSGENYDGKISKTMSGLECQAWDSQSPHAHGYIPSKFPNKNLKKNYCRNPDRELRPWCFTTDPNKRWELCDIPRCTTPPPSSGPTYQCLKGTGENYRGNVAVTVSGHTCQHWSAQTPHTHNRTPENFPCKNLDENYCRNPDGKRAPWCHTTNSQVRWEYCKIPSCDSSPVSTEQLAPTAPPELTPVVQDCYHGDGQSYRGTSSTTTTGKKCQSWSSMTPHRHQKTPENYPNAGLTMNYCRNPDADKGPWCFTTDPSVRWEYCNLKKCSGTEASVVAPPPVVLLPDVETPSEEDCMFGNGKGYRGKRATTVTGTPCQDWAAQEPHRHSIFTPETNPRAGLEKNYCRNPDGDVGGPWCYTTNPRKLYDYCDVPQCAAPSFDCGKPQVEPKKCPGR
T3 sequence (P00747 581-810 limits assumed): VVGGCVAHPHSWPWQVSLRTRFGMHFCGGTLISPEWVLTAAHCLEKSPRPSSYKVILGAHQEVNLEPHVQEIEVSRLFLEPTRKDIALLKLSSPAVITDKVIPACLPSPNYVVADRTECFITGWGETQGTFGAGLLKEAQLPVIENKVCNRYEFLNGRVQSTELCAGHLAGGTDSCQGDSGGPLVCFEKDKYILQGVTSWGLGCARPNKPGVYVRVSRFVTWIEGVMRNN

Chymotrypsinogen A = Chymotrypsinogen A (Bos taurus, UniProt P00766); assay: Binding affinity against Chymotrypsin; method in brief: as §3
Prothrombin [4] = biological target: T1, Prothrombin; assay: Binding affinity against gamma thrombin; method in brief: as §1
[5] = Concentration of inhibitor required to produce a 2-fold prolongation in activated partial Thromboplastin time (APTT) in human plasma; format: functional
Method in brief: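 Pooled citrated normal human plasma, APTT reagent and inhibitor were incubated for 5 min at 37 °C. Clotting was started with CaCl2 from a 25 mM aqueous solution and timed on a coagulometer. The inhibitor concentration that doubled the APTT was determined in duplicate.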

[6] = Binding affinity against protein Ca; method in brief: as §2
[7] = biological target: Urokinase-type plasminogen activator (Homo sapiens, UniProt P00749); assay: Binding affinity against Urokinase plasminogen activator; method in brief: as §2
[8] = biological target: Plasma kallikrein (Homo sapiens) (UniProt P03952); assay: Binding affinity against plasma kallikrein
Sequence of Plasma kallikrein (Homo sapiens) (P03952 whole entry, looked up): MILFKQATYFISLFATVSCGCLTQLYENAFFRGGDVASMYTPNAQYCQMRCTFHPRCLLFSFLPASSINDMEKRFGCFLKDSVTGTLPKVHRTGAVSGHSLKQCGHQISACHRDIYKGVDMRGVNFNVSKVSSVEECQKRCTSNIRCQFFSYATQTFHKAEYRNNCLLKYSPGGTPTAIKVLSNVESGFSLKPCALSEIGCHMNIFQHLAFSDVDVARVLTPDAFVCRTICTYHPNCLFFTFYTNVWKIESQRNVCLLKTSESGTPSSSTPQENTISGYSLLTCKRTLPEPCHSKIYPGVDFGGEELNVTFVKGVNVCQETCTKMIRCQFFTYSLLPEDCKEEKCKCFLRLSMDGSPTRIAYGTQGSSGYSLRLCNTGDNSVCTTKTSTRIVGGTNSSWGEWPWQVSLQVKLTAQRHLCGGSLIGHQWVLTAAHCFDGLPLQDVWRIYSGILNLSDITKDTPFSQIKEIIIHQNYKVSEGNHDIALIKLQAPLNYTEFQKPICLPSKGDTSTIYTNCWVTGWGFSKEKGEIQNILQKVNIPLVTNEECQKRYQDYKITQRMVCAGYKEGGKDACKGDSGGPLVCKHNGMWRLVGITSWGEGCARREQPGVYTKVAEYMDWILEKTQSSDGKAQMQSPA

Prothrombin [9] = biological target: T1, Prothrombin; assay: Concentration of inhibitor required to produce a 2-fold prolongation in Thrombin time (TT)
Method in brief: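 Pooled citrated normal human plasma was incubated with inhibitor for 1 min at 37 °C; the inhibitor was serially diluted in buffer from a DMSO stock. Human α-thrombin was then added from a 5 units/mL solution in 50 mM sodium phosphate, 0.1% PEG, pH 7.4. Clotting was timed on a coagulometer, and the concentration that doubled the thrombin time was determined in duplicate.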

Cathepsin G = biological target: T4, Cathepsin G (Homo sapiens, UniProt P08311); assay: Binding affinity against cathepsin G
T4 sequence (P08311 whole entry): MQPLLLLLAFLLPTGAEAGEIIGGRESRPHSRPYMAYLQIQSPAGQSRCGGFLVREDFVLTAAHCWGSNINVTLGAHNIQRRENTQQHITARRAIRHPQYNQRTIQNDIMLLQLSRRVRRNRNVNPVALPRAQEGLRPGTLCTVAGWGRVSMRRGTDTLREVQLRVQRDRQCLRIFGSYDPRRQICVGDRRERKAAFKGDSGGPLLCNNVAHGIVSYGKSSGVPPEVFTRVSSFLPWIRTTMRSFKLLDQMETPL

Plasminogen [10] = biological target: T3, Plasminogen; assay: Binding affinity against Plasmin; method in brief: as §2

SMILES | Ki (Prothrombin [1]) | Ki (Serine protease 1) | Ki (Prothrombin [2]) | Ki (Plasminogen [3]) | Ki (Chymotrypsinogen A) | Ki (Prothrombin [4]) | APTT [5] | Ki [6] | Ki [7] | Ki [8] | TT (Prothrombin [9]) | further results
CC1(C)C2CC1[C@]1(C)OB(C(CCCl)NC(=O)[C@@H]3CCCN3C(=O)[C@H](Cc3ccccc3)NC(=O)OCc3ccccc3)O[C@@H]1C2 (stereo partly specified) | 29 nM |  |  |  |  |  |  |  |  |  |  | 
COCCC[C@@H](NC(=O)[C@@H]1CCCN1C(=O)[C@@H](Cc1ccccc1)NC(=O)OCc1ccccc1)B1O[C@@H]2CC3CC(C3(C)C)[C@]2(C)O1 (stereo in doubt; 9a) [listing 1 of 2 here] | 7 nM | 670 nM | 7 nM | 7800 nM | 1210 nM | 28 nM | 3.4 µM | 2100 nM | 81000 nM | 6100 nM |  | Ki (Coagulation factor X): 3100 nM
COCCC[C@@H](NC(=O)[C@@H]1CCCN1C(=O)[C@@H](Cc1ccccc1)NC(=O)OCc1ccccc1)B1O[C@@H]2CC3CC(C3(C)C)[C@]2(C)O1 (stereo in doubt; 9b) | 7 nM |  |  |  |  |  |  |  |  |  |  | 
CC1(C)C2CC1[C@]1(C)OB(C(CCCBr)NC(=O)[C@@H]3CCCN3C(=O)[C@H](Cc3ccccc3)NC(=O)OCc3ccccc3)O[C@@H]1C2 (stereo in doubt; 14) | 130 nM |  |  |  |  |  |  |  |  |  |  | 
CC1(C)C2CC1[C@]1(C)OB(C(CCCBr)NC(=O)[C@@H]3CCCN3C(=O)[C@H](Cc3ccccc3)NC(=O)OCc3ccccc3)O[C@@H]1C2 (stereo in doubt; 12) | 7 nM |  |  |  |  |  |  |  |  |  |  | 
CCC(C)(C)C(NC(=O)[C@@H]1CCCN1C(=O)[C@H](Cc1ccccc1)NC(=O)OCc1ccccc1)B1O[C@@H]2CC3CC(C3(C)C)[C@]2(C)O1 (stereo partly specified) | 7 nM | 270 nM | 7 nM | 5500 nM | 152 nM | 24 nM | 4 µM | 4200 nM | 15000 nM | 9500 nM | 1.1 µM | Ki (Coagulation factor X): 2600 nM
CCCCCC(NC(=O)[C@@H]1CCCN1C(=O)[C@H](Cc1ccccc1)NC(=O)OCc1ccccc1)B1O[C@@H]2CC3CC(C3(C)C)[C@]2(C)O1 (stereo in doubt; 3) [listing 1 of 2 here] |  |  |  |  |  |  |  |  |  |  | 0.54 µM | 
COCCC[C@@H](NC(=O)[C@@H]1CCCN1C(=O)[C@@H](Cc1ccccc1)NC(=O)OCc1ccccc1)B1O[C@@H]2CC3CC(C3(C)C)[C@]2(C)O1 (stereo in doubt; 11) | 120 nM |  |  |  |  |  |  |  |  |  |  | 
CC1(C)C2CC1[C@]1(C)OB(C(Cc3ccccc3)NC(=O)[C@@H]3CCCN3C(=O)[C@H](Cc3ccccc3)NC(=O)OCc3ccccc3)O[C@@H]1C2 (stereo partly specified) | 18 nM | 150 nM | 18 nM | 4500 nM | 11 nM | 11 nM | 2.5 µM | > 4300 nM | > 4300 nM | > 4300 nM | 0.53 µM | Ki (Coagulation factor X): 1200 nM
COCCC[C@@H](NC(=O)[C@@H]1CCCN1C(=O)[C@@H](Cc1ccccc1)NC(=O)OCc1ccccc1)B1O[C@@H]2CC3CC(C3(C)C)[C@]2(C)O1 (stereo in doubt; 9a) [listing 2 of 2 here] |  |  |  |  |  |  |  |  |  |  | 2.8 µM | 
CCCCCCCCC(NC(=O)[C@@H]1CCCN1C(=O)[C@H](Cc1ccccc1)NC(=O)OCc1ccccc1)B1O[C@@H]2CC3CC(C3(C)C)[C@]2(C)O1 (stereo partly specified) | 43 nM |  |  |  |  |  | >50 µM |  |  |  | 3.9 µM | 
COCCCC(NC(=O)[C@@H]1CCCN1C(=O)[C@@H](NC(=O)OCc1ccccc1)C(c1ccccc1)c1ccccc1)B1O[C@@H]2CC3CC(C3(C)C)[C@]2(C)O1 (stereo partly specified) | 3 nM | 54 nM | 2 nM | 12000 nM | 2960 nM | 4 nM | 20 µM | 2400 nM | 33000 nM | 34000 nM | 0.63 µM | Ki (Coagulation factor X): 7200 nM
COCCC[C@@H](NC(=O)[C@@H]1CCCN1C(=O)[C@@H](Cc1ccccc1)NC(=O)OCc1ccccc1)B1O[C@@H]2CC3CC(C3(C)C)[C@]2(C)O1 (stereo in doubt; 10) | 7 nM |  |  |  |  |  |  |  |  |  |  | 
CC1(C)C2CC1[C@]1(C)OB(C(Cc3ccccc3)NC(=O)[C@@H]3CCCN3C(=O)[C@@H](NC(=O)OCc3ccccc3)C(c3ccccc3)c3ccccc3)O[C@@H]1C2 (stereo partly specified) | 130 nM | 440 nM | 130 nM | 3000 nM | 21 nM | 59 nM | >50 µM | > 4800 nM | > 48000 nM | 9500 nM | 5.2 µM | Ki (Coagulation factor X): 4300 nM
Cc1ccc(CCC(NC(=O)[C@@H]2CCCN2C(=O)[C@H](Cc2ccccc2)NC(=O)OCc2ccccc2)B2O[C@@H]3CC4CC(C4(C)C)[C@]3(C)O2)cc1 (stereo partly specified) | 20 nM |  |  |  |  |  |  |  |  |  |  | 
CCC(NC(=O)[C@@H]1CCCN1C(=O)[C@H](Cc1ccccc1)NC(=O)OCc1ccccc1)B1O[C@@H]2CC3CC(C3(C)C)[C@]2(C)O1 (stereo partly specified) | 1000 nM |  |  |  |  |  |  |  |  |  |  | 
CCCCCC(NC(=O)[C@@H]1CCCN1C(=O)[C@H](Cc1ccccc1)NC(=O)OCc1ccccc1)B1O[C@@H]2CC3CC(C3(C)C)[C@]2(C)O1 (stereo in doubt; 3) [listing 2 of 2 here] | 19 nM | 320 nM | 19 nM | 2900 nM | 115 nM | 19 nM | 2.3 µM | 1600 nM | 23000 nM | 120000 nM |  | Ki (Coagulation factor X): 580 nM
CCCCCC(NC(=O)[C@@H]1CCCN1C(=O)[C@H](Cc1ccccc1)NC(=O)OCc1ccccc1)B1O[C@@H]2CC3CC(C3(C)C)[C@]2(C)O1 (stereo in doubt; 21) | 100 nM |  |  |  |  |  |  |  |  |  |  | 
CCCCCC(NC(=O)[C@@H]1CCCN1C(=O)[C@H](Cc1ccccc1)NC(=O)OCc1ccccc1)B1O[C@@H]2CC3CC(C3(C)C)[C@]2(C)O1 (stereo in doubt; 2) | 26 nM |  |  |  |  |  |  |  |  |  |  | 
CC(C)C(NC(=O)[C@@H]1CCCN1C(=O)[C@@H](NC(=O)OCc1ccccc1)C(c1ccccc1)c1ccccc1)B1O[C@@H]2CC3CC(C3(C)C)[C@]2(C)O1 (stereo partly specified) | 19 nM |  |  |  |  |  |  |  |  |  |  | 
CCCCCC(NC(=O)[C@@H]1CCCN1C(=O)[C@@H](NC(=O)OCc1ccccc1)C(c1ccccc1)c1ccccc1)B1O[C@@H]2CC3CC(C3(C)C)[C@]2(C)O1 (stereo partly specified) | 42 nM | 450 nM | 42 nM | 24000 nM | 1200 nM | 27 nM |  | 53000 nM | 540000 nM | 160000 nM |  | Ki (Coagulation factor X): 13000 nM; Ki (Cathepsin G): 14300 nM
CCC(C)(C)C(NC(=O)[C@@H]1CCCN1C(=O)[C@H](Cc1ccc2ccccc2c1)NC(=O)OCc1ccccc1)B1O[C@@H]2CC3CC(C3(C)C)[C@]2(C)O1 (stereo partly specified) |  | 2400 nM | 82 nM | 13000 nM | 1460 nM | 140 nM | 110 µM | 32000 nM | 140000 nM | 370000 nM | 16 µM | Ki (Coagulation factor X): 23000 nM
CCC(C)(C)C(NC(=O)[C@@H]1CCCN1C(=O)[C@@H](NC(=O)OCc1ccccc1)C(c1ccccc1)c1ccccc1)B1O[C@@H]2CC3CC(C3(C)C)[C@]2(C)O1 (stereo partly specified) | 82 nM | 560 nM | 28 nM | 17000 nM | 2890 nM | 34 nM | 50 µM | > 63000 nM | > 63000 nM | > 63000 nM | 21 µM | Ki (Plasminogen [10]): 17000 nM
COCCC(NC(=O)[C@@H]1CCCN1C(=O)[C@H](Cc1ccccc1)NC(=O)OCc1ccccc1)B1O[C@@H]2CC3CC(C3(C)C)[C@]2(C)O1 (stereo partly specified) | 21 nM |  |  |  |  |  |  |  |  |  |  | 
CC1(C)C2CC1[C@]1(C)OB(C(CCCBr)NC(=O)[C@@H]3CCCN3C(=O)[C@H](Cc3ccccc3)NC(=O)OCc3ccccc3)O[C@@H]1C2 (stereo in doubt; 13) | 15000 nM |  |  |  |  |  |  |  |  |  |  | 
COCCCC(NC(=O)[C@@H]1CCCN1C(=O)[C@H](Cc1ccccc1)NC(=O)OCc1ccccc1)B1O[C@@H]2CC3CC(C3(C)C)[C@]2(C)O1 (stereo partly specified) | 11000 nM |  |  |  |  |  |  |  |  |  |  | 
CC1(C)C2CC1[C@]1(C)OB(C(CCC3OCCO3)NC(=O)[C@@H]3CCCN3C(=O)[C@H](Cc3ccccc3)NC(=O)OCc3ccccc3)O[C@@H]1C2 (stereo partly specified) | 25 nM |  |  |  |  |  | 18 µM |  |  |  | 3.4 µM | 
